Assay results published in ChEMBL document CHEMBL1151859, “Structure-activity relationship studies of a novel series of anthrax lethal factor inhibitors” (Bioorg Med Chem, 2009).
Activity calls are given as the source filed them. The rule behind the calls is not given here.

Experiments:
Lethal factor = target: T1, Lethal factor (Bacillus anthracis, UniProt P15917); test: Inhibition of Bacillus anthracis lethal factor assessed as cleavage of MAPKK by fluorescence peptide cleavage assay
T1 sequence (P15917 whole entry): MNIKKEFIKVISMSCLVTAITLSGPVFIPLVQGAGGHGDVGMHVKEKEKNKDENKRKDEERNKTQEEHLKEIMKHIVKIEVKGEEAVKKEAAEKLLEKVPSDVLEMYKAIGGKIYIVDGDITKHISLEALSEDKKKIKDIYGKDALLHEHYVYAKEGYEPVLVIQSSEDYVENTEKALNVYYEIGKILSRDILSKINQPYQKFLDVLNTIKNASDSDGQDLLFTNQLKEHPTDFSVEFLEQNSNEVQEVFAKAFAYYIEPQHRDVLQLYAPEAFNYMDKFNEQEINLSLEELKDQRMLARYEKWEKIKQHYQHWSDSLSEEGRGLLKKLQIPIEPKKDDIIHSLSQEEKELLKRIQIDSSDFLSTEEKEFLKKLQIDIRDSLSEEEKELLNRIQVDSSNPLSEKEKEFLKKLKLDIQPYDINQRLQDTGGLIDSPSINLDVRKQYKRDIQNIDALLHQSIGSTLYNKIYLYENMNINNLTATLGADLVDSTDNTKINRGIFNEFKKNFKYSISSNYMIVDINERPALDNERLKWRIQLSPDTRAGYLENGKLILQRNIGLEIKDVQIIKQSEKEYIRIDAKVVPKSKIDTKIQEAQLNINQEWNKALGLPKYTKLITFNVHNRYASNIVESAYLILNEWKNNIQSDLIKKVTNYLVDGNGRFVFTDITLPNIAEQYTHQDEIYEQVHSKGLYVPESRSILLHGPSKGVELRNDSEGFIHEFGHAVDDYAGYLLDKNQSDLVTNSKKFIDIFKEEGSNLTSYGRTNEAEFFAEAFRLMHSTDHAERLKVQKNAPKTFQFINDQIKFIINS

[1] = target: Matrix metalloproteinase-9 (Homo sapiens) (UniProt P14780); test: Inhibition of human MMP9 up to 100 uM by fluorescence peptide cleavage assay
Sequence of Matrix metalloproteinase-9 (Homo sapiens) (P14780 whole entry): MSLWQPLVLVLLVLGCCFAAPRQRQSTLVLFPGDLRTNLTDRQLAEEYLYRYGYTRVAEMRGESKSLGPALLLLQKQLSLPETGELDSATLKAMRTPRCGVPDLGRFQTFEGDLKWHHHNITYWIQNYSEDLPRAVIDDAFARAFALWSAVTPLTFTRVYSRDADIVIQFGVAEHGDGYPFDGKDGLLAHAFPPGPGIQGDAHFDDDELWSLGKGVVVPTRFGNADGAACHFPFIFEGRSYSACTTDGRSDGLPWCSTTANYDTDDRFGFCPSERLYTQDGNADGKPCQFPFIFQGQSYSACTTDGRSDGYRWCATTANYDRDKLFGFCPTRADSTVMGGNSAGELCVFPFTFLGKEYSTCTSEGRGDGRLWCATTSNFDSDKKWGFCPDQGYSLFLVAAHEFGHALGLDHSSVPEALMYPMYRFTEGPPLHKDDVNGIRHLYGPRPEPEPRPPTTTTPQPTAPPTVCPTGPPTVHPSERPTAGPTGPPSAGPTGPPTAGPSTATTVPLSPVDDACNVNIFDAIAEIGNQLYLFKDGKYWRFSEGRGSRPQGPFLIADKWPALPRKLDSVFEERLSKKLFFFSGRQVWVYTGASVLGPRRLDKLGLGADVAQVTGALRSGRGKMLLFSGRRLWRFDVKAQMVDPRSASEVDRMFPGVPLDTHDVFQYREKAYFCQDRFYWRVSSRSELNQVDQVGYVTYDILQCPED
Summary of the method: (§1)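 Pro-MMP-2 or pro-MMP-9 activated with 1 mM APMA (20 min or 2 h, respectively), then used at 10 μg/mL with 5-FAM/QXL520 peptide substrate in kit assay buffer.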

[2] = target: 72 kDa type IV collagenase (Homo sapiens) (UniProt P08253); test: Inhibition of human MMP2 up to 100 uM by fluorescence peptide cleavage assay; summary of the method: as §1
Sequence of 72 kDa type IV collagenase (Homo sapiens) (P08253 110-660 limits assumed): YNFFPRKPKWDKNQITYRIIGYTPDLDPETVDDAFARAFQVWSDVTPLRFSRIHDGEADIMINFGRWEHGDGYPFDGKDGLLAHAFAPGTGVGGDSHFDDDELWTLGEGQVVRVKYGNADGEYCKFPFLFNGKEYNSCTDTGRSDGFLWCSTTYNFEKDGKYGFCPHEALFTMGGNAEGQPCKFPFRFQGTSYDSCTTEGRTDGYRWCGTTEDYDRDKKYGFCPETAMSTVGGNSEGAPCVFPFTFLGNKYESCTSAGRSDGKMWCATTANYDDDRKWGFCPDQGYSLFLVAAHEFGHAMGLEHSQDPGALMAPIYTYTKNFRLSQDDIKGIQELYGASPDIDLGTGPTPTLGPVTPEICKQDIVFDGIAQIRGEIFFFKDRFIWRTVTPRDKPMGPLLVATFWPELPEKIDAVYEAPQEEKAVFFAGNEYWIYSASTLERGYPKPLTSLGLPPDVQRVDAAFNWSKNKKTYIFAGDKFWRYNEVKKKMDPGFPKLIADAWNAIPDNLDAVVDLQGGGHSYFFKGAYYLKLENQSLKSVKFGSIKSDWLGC

HeLa [3] = test: Protection against anthrax protective antigen-38/LF-induced cell death in human HeLa cells assessed as MEK1 cleavage at 30 uM treated 90 mins after PA38/LA challenge immunoblotting assay; format: functional, cell-based
[4] = Solubility at 500 uM; format: physicochemical
[5] = Chemical stability of the compound; format: physicochemical
Bacillus anthracis [6] = test: Antibacterial activity against Bacillus anthracis Sterene infected in A/J mouse assessed as mouse survival at 25 mg/kg, ip daily after 24 hrs of infection for 8 days relative to control; format: functional, organism-based; set-up: dose 25 mg/kg
RAW264.7 = test: Protection against anthrax protective antigen-38/LF-induced cell death in mouse RAW264.7 cells pretreated for 2 hrs followed by PA38/LA challenge assessed as cell viability measured after 4 hrs by ATPlite assay; format: functional, cell-based
HeLa [7] = test: Protection against anthrax protective antigen-38/LF-induced cell death in human HeLa cells assessed as MEK1 cleavage at 300 uM treated 90 mins after PA38/LA challenge immunoblotting assay; format: functional, cell-based
Bacillus anthracis [8] = test: Antibacterial activity against Bacillus anthracis Sterene infected in A/J mouse assessed as mouse survival at 25 mg/kg, ip daily after 24 hrs of infection for 8 days; format: functional, organism-based; set-up: dose 25 mg/kg
HeLa [9] = test: Protection against anthrax protective antigen-38/LF-induced cell death in human HeLa cells assessed as MEK1 cleavage at 100 uM treated 90 mins after PA38/LA challenge immunoblotting assay; format: functional, cell-based

O=S(=O)(Nc1cccs1)c1ccc(-c2ccc(Cl)cc2)cc1
IC50 (Lethal factor): > 50 µM
Activity [1]: inactive
Activity [2]: inactive

Cc1cc(S(=O)(=O)N[C@H](C(=O)NO)C2CCOCC2)ccc1F
Activity (HeLa [3]): Active

Cc1csc(NS(=O)(=O)c2ccc([N+](=O)[O-])cc2)c1-c1nc2ccccc2s1
IC50 (Lethal factor): 11 µM
solubility [4]: Insoluble
Stability [5]: 99%

Cc1ccc(S(=O)(=O)Nc2sccc2-c2nc3ccccc3s2)cc1Cl
IC50 (Lethal factor): 6.6 µM
Activity (Bacillus anthracis [6]): Active
EC50 (RAW264.7): 1 µM
Stability [5]: 99%

CC(C)(C)C(=O)CSC1=NNC(c2ccccc2)S1 (configuration not stated)
Activity (HeLa [3]): inactive

CCOC(=O)CCc1c(CC(=O)OCC)c[nH]c1/C=N/O
Activity (HeLa [3]): inactive

Cc1ccc(NS(=O)(=O)c2cccs2)cc1Cl
IC50 (Lethal factor): > 100 µM
Activity [1]: inactive
Activity [2]: inactive

CC(C)(C)c1ccc(-c2noc(C(=O)NNC(=S)Nc3ccc(C(F)(F)F)cc3)n2)cc1
Activity (HeLa [3]): Active

Cc1ccc(NS(=O)(=O)c2cccs2)cc1C(F)(F)F
IC50 (Lethal factor): > 100 µM
Activity [1]: inactive
Activity [2]: inactive

Cc1ccc(S(=O)(=O)Nc2cccs2)cc1Cl
IC50 (Lethal factor): > 50 µM
Activity [1]: inactive
Activity [2]: inactive

O=S(=O)(Nc1sccc1-c1nc2ccccc2s1)c1ccc(-c2ccc(Cl)cc2)cc1
IC50 (Lethal factor): 3 µM
Ki (Lethal factor): 1.7 µM
solubility [4]: Insoluble
EC50 (RAW264.7): 0.251 µM

O=S(=O)(Nc1cccc(C(F)(F)F)c1)c1cccs1
IC50 (Lethal factor): > 100 µM
Activity [1]: inactive
Activity [2]: inactive

Cc1csc(NS(=O)(=O)c2cccc(Cl)c2F)c1-c1nc2ccccc2s1
IC50 (Lethal factor): 100 µM

O=S(=O)(Nc1sccc1-c1nc2ccccc2s1)c1ccc(OC(F)(F)F)cc1
IC50 (Lethal factor): 9.6 µM

O=S(=O)(Nc1sccc1-c1nc2ccccc2s1)c1ccc2ncsc2c1
IC50 (Lethal factor): 10 µM
EC50 (RAW264.7): 1.6 µM
Stability [5]: 99.9%

O=S(=O)(Nc1sccc1-c1nc2ccccc2s1)c1ccc(Oc2ccccc2)nc1
IC50 (Lethal factor): 43 µM

Nc1ccc(Nc2ccc(N)cc2S(=O)(=O)O)cc1
Activity (HeLa [7]): Active

O=S(=O)(Nc1sccc1-c1nc2ccccc2s1)c1ccc(-c2cncs2)cc1
IC50 (Lethal factor): 12 µM

Cc1nccc(-c2cccc(S(=O)(=O)Nc3sccc3-c3nc4ccccc4s3)c2)n1
IC50 (Lethal factor): 12 µM

O=S(=O)(Nc1sccc1-c1nc2ccccc2s1)c1ccc2c(c1)OCCO2
IC50 (Lethal factor): 27 µM

O=S(=O)(Nc1sccc1-c1nc2ccccc2s1)c1ccc2c(c1)CCO2
IC50 (Lethal factor): 22 µM

CC(C)(C)c1ccc(S(=O)(=O)Nc2sccc2-c2nc3ccccc3s2)cc1
IC50 (Lethal factor): 13 µM

Cc1csc(NS(=O)(=O)c2ccc(-c3ccccc3)cc2)c1-c1nc2ccccc2s1
IC50 (Lethal factor): 17 µM

COc1ccc(-c2ccc(S(=O)(=O)Nc3sccc3-c3nc4ccccc4s3)cc2)cc1
IC50 (Lethal factor): 3.8 µM
solubility [4]: Insoluble
Activity (Bacillus anthracis [8]): Active
EC50 (RAW264.7): 0.506 µM
Stability [5]: 84%
Activity (HeLa [9]): Active

O=S(=O)(Nc1ccccc1)c1cccs1
IC50 (Lethal factor): > 100 µM
Activity [1]: inactive
Activity [2]: inactive

COc1ccc(S(=O)(=O)Nc2sccc2-c2nc3ccccc3s2)cc1OC
IC50 (Lethal factor): 19 µM

CC(=O)Nc1ccc(S(=O)(=O)Nc2scc(C)c2-c2nc3ccccc3s2)cc1
IC50 (Lethal factor): 14 µM

COc1ccc(-c2ccc(S(=O)(=O)Nc3cccs3)cc2)cc1
IC50 (Lethal factor): > 50 µM
Activity [1]: inactive
Activity [2]: inactive
